Test results: ChEMBL document CHEMBL3616436, “Synthesis, cytotoxicity and antimicrobial activity of thiourea derivatives incorporating 3-(trifluoromethyl)phenyl moiety” (Eur J Med Chem, 2015)
In brackets after ≈: the same amount, converted by molar mass.

test system: Mycobacterium tuberculosis; experiment: Antimycobacterial activity against p-aminosalicylic acid/isonicotinic acid hydrazide/etambutol/rifampicin-resistant Mycobacterium tuberculosis Spec. 210; assay type: functional
In short: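 Classical test-tube successive-dilution method in Youmans' modification of Proskauer and Beck liquid medium with 10% bovine serum. Inoculum came from 14-day cultures. DMSO stock was 10 mg/mL, diluted geometrically in medium. Tubes were incubated at 37 °C. Concentrations tested were 3.1, 6.2, 12.5, 25, 50 and 100 µg/ml. MIC is the minimum concentration inhibiting growth relative to compound-free tubes.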

| Compound | MIC |
| --- | --- |
| O=C(NC(=S)Nc1cccc(C(F)(F)F)c1)c1ccccc1 | > 100 µg/mL |
| NNC(=O)c1ccncc1 [ISONIAZID] | 6.25 µg/mL (≈ 45.6 µM) |
| CSCCCNC(=S)Nc1cccc(C(F)(F)F)c1 | 50 µg/mL (≈ 162 µM) |
| C=C(C)CNC(=S)Nc1cccc(C(F)(F)F)c1 | > 100 µg/mL |
| Fc1ccc(NC(=S)Nc2cccc(C(F)(F)F)c2)cc1 | 25 µg/mL (≈ 79.5 µM) |
| CCNC(=S)Nc1cccc(C(F)(F)F)c1 | > 100 µg/mL |
| Fc1cccc(NC(=S)Nc2cccc(C(F)(F)F)c2)c1 | 25 µg/mL (≈ 79.5 µM) |
| FC(F)(F)c1cccc(NC(=S)NC2CCCCC2)c1 | > 100 µg/mL |
| FC(F)(F)c1cccc(NC(S)=Nc2ccc(Cl)c(Cl)c2)c1 | 50 µg/mL (≈ 137 µM) |
| N#Cc1ccc(NC(=S)Nc2cccc(C(F)(F)F)c2)cc1 | > 100 µg/mL |
| Cc1ccc(NC(=S)Nc2cccc(C(F)(F)F)c2)cc1Cl | > 100 µg/mL |
| FC(F)(F)c1cccc(NC(S)=NCc2ccccc2)c1 | 25 µg/mL (≈ 80.6 µM) |
| COc1cccc(NC(=S)Nc2cccc(C(F)(F)F)c2)c1 | > 100 µg/mL |
| Fc1ccccc1NC(=S)Nc1cccc(C(F)(F)F)c1 | 100 µg/mL (≈ 318 µM) |
| FC(F)(F)c1cccc(NC(=S)Nc2cccc(Br)c2)c1 | 100 µg/mL (≈ 267 µM) |
| CCOC(=O)c1ccc(NC(=S)Nc2cccc(C(F)(F)F)c2)cc1 | > 100 µg/mL |
| Fc1ccc(NC(=S)Nc2cccc(C(F)(F)F)c2)cc1Cl | 50 µg/mL (≈ 143 µM) |
| CCCCc1ccc(NC(=S)Nc2cccc(C(F)(F)F)c2)c(C)c1 | 50 µg/mL (≈ 136 µM) |
| O=[N+]([O-])c1ccc(NC(=S)Nc2cccc(C(F)(F)F)c2)cc1 | 50 µg/mL (≈ 146 µM) |
| FC(F)(F)c1cccc(NC(=S)NCCc2ccccc2)c1 | 50 µg/mL (≈ 154 µM) |
| FC(F)(F)c1cccc(NC(=S)Nc2ccccc2)c1 | 50 µg/mL (≈ 169 µM) |
| FC(F)(F)c1cccc(NC(=S)NCc2ccco2)c1 | > 100 µg/mL |
| FC(F)(F)c1cccc(NC(=S)Nc2cccc(Cl)c2)c1 | 100 µg/mL (≈ 302 µM) |
| COC(=O)c1ccccc1NC(=S)Nc1cccc(C(F)(F)F)c1 | > 100 µg/mL |
| FC(F)(F)c1cccc(NC(=S)Nc2ccc(Cl)cc2)c1 | > 100 µg/mL |
